The source made the active and inactive calls. The rule behind the calls is not given here.

In the first assay the target is Human immunodeficiency virus type 1 reverse transcriptase (Human immunodeficiency virus 1) (UniProt Q72547). The assay is described as follows: Inhibition of HIV1 reverse transcriptase upto 100 uM by ELISA. The method in brief: (§1)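 Recombinant HIV-1 RT, non-radioactive ELISA. Oligo(dT) attached through its 5'-phosphate to the plate acts as primer on a poly(A) template (10 µg/ml). Read-out by streptavidin-alkaline phosphatase with PNPP.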
For orientation: In an ELISA, binding on a coated surface is turned into a signal by an enzyme label.
Consider `CCOCn1c(C)c(CNC2CCCCC2)c(=O)[nH]c1=O`, for which the outcome was inactive.

For `Cc1c(CNc2ccc([N+](=O)[O-])cc2)c(=O)[nH]c(=O)n1COCc1ccccc1`, the outcome was inactive.

Turning to `Cc1c(CNc2cccc([N+](=O)[O-])c2)c(=O)[nH]c(=O)n1COCc1ccccc1`, the outcome was inactive.

On to `CCOCn1c(C)c(CNc2cccc([N+](=O)[O-])c2)c(=O)[nH]c1=O`, for which the result was inactive.

For the compound `CCOCn1c(C)c(CNc2ncccn2)c(=O)[nH]c1=O`, the result was inactive.

Turning to `CCOCn1c(C)c(CNc2cccc3ccccc23)c(=O)[nH]c1=O`, the result was inactive.

Regarding `Cc1c(CNc2ccccc2[N+](=O)[O-])c(=O)[nH]c(=O)n1COCc1ccccc1`, the result was inactive.

For `CCOCn1c(C)c(CNc2ccc(C)cc2)c(=O)[nH]c1=O`, the outcome was inactive.

Consider `CCOCn1c(C)c(CNc2c(C)cccc2C)c(=O)[nH]c1=O`, for which the result was inactive.

Take `Cc1c(CNc2c(Cl)cc(Cl)cc2Cl)c(=O)[nH]c(=O)n1COCc1ccccc1`: the result was inactive.

Regarding `CCOCn1c(C)c(CN(C)c2ccccc2)c(=O)[nH]c1=O`, the outcome was inactive.

Turning to `CCOCn1c(C)c(CNc2c(Cl)cc(Cl)cc2Cl)c(=O)[nH]c1=O`, the outcome was inactive.

For `CCOCn1c(C)c(CNc2ccc([N+](=O)[O-])cc2)c(=O)[nH]c1=O`, the result was inactive.

Another assay concerns the target Human immunodeficiency virus type 1 reverse transcriptase (Human immunodeficiency virus 1, UniProt Q72547). The assay is described as follows: Inhibition of HIV1 reverse transcriptase by ELISA. The method in brief:
as §1
`CCOCn1c(C)c(CNc2ccccn2)c(=O)[nH]c1=O` showed an IC50 of 54.7 µM.

In turn, `Cc1c(CNc2cc(Cl)c(Cl)cc2Cl)c(=O)[nH]c(=O)n1COCc1ccccc1` gave an IC50 of more than 100 µM.

`Cc1ccc(NCc2c(C)n(COCc3ccccc3)c(=O)[nH]c2=O)cc1` registered an IC50 of 13.8 µM.

In turn, `Cc1c(CNC2CCCCC2)c(=O)[nH]c(=O)n1COCc1ccccc1` came in with an IC50 of 5.09 µM.

In turn, `CCOCn1c(C)c(CNc2cc(C)ccc2C)c(=O)[nH]c1=O` had an IC50 of 26.2 µM.

Consider `Cc1c(CN(C)c2ccccc2)c(=O)[nH]c(=O)n1COCc1ccccc1`, for which the IC50 amounted to 3.49 µM.

`CCOCn1c(C)c(CNc2ccccc2[N+](=O)[O-])c(=O)[nH]c1=O` registered an IC50 of more than 100 µM.

As for `CCOCn1c(C)c(CNc2cc(Cl)c(Cl)cc2Cl)c(=O)[nH]c1=O`, the IC50 was 0.82 µM.

By IC50 is commonly meant the concentration that inhibits the measured activity by half. A higher IC50 goes with a need for much substance.

(Values after ChEMBL document CHEMBL1137526, “The design and synthesis of N-1-alkylated-5-aminoarylalkylsubstituted-6-methyluracils as potential non-nucleoside HIV-1 RT inhibitors” (Bioorg Med Chem, 2007).)
